Measurements: ChEMBL document CHEMBL2429837, “Identification of cryptotanshinone as an inhibitor of oncogenic protein tyrosine phosphatase SHP2 (PTPN11)” (J Med Chem, 2013)

Experiments:
[1] = target: T1, Tyrosine-protein phosphatase non-receptor type 9 (Homo sapiens, UniProt P43378); test: Inhibition of GST-tagged MEG2 (unknown origin) using phospho-EGFR Asp-Ala-Asp-Glu-Tyr[PO3H2]-Leu-Ile-Pro-Gln-Gln-Gly as substrate preincubated for 30 mins before substrate addition measured after 30 mins by phosphatase activity assay
T1 sequence (P43378 whole entry): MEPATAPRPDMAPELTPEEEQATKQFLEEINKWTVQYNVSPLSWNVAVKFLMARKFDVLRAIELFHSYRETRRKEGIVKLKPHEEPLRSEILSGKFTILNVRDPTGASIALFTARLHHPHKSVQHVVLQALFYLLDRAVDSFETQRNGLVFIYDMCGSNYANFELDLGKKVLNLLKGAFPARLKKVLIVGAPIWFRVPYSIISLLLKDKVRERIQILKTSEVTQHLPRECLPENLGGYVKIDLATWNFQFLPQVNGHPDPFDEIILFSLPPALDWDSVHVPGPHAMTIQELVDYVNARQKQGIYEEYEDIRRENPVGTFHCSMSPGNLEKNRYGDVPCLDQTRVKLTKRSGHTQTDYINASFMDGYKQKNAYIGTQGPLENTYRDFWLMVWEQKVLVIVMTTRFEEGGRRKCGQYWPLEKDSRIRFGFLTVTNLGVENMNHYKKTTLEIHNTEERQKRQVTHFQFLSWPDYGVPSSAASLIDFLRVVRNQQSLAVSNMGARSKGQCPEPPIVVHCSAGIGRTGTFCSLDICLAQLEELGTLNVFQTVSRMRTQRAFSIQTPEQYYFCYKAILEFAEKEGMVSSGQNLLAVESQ
Summary of the method: (§1)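 GST-fusion phosphatase, purified in-house or commercial (MEG2 purchased). Enzyme and compound preincubated 30 min at room temperature in 25 mM Tris-HCl pH 7.4, 50 mM NaCl, 5 mM DTT, 2.5 mM EDTA. EGFR pTyr1018 peptide then added to 0.2 mM final and incubated 30 min at 30°C. Released phosphate read with Malachite Green at OD620 after 10 min. IC50 from 6 concentrations, three independent experiments.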

[2] = target: Tyrosine-protein phosphatase non-receptor type 11 (Homo sapiens, UniProt Q06124, E76K); test: Inhibition of GST-tagged full-length SHP2 E76K mutant (unknown origin) using phospho-EGFR Asp-Ala-Asp-Glu-Tyr[PO3H2]-Leu-Ile-Pro-Gln-Gln-Gly as substrate preincubated for 30 mins before substrate addition measured after 30 mins by phosphatase activity assay
Sequence of Tyrosine-protein phosphatase non-receptor type 11 (Homo sapiens, UniProt Q06124, E76K) (Q06124 as listed by the source E76K): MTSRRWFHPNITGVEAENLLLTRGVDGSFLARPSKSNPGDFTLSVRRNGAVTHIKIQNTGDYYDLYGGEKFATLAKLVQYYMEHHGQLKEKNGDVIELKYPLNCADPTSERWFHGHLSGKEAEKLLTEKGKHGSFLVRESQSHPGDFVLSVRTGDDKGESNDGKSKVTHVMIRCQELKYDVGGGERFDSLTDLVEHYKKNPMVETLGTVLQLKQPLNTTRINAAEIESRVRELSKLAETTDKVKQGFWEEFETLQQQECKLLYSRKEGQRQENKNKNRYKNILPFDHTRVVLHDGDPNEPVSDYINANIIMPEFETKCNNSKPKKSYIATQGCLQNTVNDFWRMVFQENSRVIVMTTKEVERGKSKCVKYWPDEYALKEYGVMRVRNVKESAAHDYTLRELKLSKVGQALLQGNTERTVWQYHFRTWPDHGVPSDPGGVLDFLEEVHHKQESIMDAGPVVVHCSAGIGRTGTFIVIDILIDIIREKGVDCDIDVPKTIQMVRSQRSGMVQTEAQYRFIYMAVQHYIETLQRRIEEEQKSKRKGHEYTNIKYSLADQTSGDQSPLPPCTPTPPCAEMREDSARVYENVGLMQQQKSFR

[3] = Growth inhibition of IL3-stimulated mouse BA/F3 cells after 48 hrs by CellTiter 96 assay; format: functional, cell-based; settings: BaF3, 48 h
Summary of the method: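 Ba/F3 cells seeded 5 × 10^3 per well in RPMI-1640 with 10% FBS and mouse IL-3 (1.0 ng/mL), grown overnight, then exposed to compound or matching DMSO for 48 h. Viable cells counted by tetrazolium-based one-solution proliferation reagent. Triplicates per experiment, three experiments; mean±S.E.M.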

[4] = target: Tyrosine-protein phosphatase non-receptor type 6 (Homo sapiens, UniProt P29350); test: Inhibition of GST-tagged SHP1 PTP domain (unknown origin) using phospho-EGFR Asp-Ala-Asp-Glu-Tyr[PO3H2]-Leu-Ile-Pro-Gln-Gln-Gly as substrate preincubated for 30 mins before substrate addition measured after 30 mins by phosphatase activity assay
Sequence of Tyrosine-protein phosphatase non-receptor type 6 (P29350 whole entry, the tested form may be a part): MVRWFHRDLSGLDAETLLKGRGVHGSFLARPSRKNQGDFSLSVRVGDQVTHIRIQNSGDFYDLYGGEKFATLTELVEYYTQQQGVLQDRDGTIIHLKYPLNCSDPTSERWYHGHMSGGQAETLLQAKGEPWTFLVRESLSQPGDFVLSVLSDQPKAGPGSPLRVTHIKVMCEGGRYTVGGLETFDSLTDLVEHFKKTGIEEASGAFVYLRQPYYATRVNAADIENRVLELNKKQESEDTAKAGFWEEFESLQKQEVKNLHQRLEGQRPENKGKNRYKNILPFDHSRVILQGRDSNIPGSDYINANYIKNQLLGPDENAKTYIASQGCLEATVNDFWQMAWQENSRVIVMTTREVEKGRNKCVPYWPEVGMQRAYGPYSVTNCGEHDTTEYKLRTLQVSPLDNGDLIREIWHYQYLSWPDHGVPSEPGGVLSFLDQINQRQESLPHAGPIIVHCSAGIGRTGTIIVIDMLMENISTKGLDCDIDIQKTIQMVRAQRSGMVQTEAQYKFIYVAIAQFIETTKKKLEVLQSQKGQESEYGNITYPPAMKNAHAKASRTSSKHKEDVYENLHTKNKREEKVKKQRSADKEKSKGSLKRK
Summary of the method: (§2)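 In-house SHP1 or purchased GST-CD45 cytoplasmic domain, GST-LAR, GST-TC-PTP preincubated with compound (6 concentrations) in 25 mM Tris-HCl pH 7.4, 50 mM NaCl, 5 mM DTT, 2.5 mM EDTA, room temperature 30 min. Phospho-EGFR pTyr1018 peptide added to 0.2 mM final, 30°C 30 min; released phosphate by Malachite Green, OD620. Three independent experiments.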

[5] = target: T2, Tyrosine-protein phosphatase non-receptor type 2 (Homo sapiens, UniProt P17706); test: Inhibition of GST-tagged TC-PTP (unknown origin) using phospho-EGFR Asp-Ala-Asp-Glu-Tyr[PO3H2]-Leu-Ile-Pro-Gln-Gln-Gly as substrate preincubated for 30 mins before substrate addition measured after 30 mins by phosphatase activity assay; summary of the method: as §2
T2 sequence (P17706 whole entry): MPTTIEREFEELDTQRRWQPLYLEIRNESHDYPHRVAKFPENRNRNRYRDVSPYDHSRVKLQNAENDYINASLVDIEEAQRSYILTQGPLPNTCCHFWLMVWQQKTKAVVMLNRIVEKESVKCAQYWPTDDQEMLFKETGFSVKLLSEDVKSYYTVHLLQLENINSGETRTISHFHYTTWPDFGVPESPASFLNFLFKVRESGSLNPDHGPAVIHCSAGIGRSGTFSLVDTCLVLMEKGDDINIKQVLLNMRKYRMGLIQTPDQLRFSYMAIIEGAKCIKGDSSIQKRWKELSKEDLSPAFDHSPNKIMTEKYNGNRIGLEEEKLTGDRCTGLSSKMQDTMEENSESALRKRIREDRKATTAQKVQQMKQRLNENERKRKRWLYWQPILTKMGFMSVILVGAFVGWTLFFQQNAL

[6] = target: T3, Receptor-type tyrosine-protein phosphatase C (Homo sapiens, UniProt P08575); test: Inhibition of GST-tagged CD45 (unknown origin) using phospho-EGFR Asp-Ala-Asp-Glu-Tyr[PO3H2]-Leu-Ile-Pro-Gln-Gln-Gly as substrate preincubated for 30 mins before substrate addition measured after 30 mins by phosphatase activity assay; summary of the method: as §2
T3 sequence (P08575 whole entry): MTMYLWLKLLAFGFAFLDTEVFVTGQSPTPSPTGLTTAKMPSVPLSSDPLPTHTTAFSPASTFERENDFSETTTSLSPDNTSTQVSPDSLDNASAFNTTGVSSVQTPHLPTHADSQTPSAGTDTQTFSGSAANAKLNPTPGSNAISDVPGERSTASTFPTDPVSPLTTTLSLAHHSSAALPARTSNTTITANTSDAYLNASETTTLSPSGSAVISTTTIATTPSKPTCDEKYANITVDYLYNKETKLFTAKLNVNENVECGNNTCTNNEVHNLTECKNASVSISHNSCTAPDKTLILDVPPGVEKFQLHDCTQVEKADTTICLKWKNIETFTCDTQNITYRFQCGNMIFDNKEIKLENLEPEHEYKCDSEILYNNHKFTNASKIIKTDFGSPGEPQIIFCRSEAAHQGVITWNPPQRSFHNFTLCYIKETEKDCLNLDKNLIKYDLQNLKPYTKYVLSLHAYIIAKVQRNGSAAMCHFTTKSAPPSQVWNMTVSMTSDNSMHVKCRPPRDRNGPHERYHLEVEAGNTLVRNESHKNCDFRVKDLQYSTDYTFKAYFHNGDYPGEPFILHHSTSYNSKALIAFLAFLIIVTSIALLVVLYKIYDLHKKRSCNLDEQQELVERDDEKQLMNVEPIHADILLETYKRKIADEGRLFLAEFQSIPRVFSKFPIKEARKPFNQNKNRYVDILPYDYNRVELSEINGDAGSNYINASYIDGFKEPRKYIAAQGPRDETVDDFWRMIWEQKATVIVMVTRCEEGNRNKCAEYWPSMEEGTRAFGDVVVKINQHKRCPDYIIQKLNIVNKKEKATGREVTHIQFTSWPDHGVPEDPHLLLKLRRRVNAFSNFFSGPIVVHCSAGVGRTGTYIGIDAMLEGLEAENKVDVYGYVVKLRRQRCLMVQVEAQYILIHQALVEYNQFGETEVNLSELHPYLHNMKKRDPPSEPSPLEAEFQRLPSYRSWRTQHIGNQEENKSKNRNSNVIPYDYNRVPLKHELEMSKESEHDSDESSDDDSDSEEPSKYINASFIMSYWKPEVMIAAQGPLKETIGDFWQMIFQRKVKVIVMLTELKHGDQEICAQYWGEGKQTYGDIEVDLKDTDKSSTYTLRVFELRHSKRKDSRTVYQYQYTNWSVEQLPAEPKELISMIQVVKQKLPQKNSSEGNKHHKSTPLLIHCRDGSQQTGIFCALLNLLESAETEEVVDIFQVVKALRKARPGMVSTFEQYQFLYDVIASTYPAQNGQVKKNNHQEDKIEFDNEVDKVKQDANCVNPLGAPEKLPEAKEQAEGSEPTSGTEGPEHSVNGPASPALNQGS

[7] = target: T4, Tyrosine-protein phosphatase non-receptor type 11 (Homo sapiens, UniProt Q06124); test: Inhibition of wild type GST-tagged full-length SHP2 (unknown origin) using phospho-EGFR Asp-Ala-Asp-Glu-Tyr[PO3H2]-Leu-Ile-Pro-Gln-Gln-Gly as substrate preincubated for 30 mins before substrate addition measured after 30 mins by phosphatase activity assay
T4 sequence (Q06124 whole entry): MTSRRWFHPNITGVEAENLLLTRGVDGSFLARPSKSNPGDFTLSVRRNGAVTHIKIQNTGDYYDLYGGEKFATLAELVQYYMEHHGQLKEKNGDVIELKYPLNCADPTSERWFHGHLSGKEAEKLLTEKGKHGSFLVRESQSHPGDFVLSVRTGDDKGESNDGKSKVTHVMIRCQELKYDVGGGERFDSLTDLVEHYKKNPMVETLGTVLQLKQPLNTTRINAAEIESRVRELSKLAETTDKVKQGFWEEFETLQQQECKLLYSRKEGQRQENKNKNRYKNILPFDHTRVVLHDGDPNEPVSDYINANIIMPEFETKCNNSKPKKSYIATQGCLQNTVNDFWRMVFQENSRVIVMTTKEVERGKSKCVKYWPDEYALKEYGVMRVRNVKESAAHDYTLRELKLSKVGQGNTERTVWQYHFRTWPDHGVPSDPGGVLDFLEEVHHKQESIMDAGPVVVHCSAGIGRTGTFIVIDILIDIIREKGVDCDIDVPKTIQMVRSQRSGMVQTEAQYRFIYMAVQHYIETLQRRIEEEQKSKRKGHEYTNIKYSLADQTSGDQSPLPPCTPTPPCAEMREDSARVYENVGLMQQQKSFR
Summary of the method: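 Wild-type full-length SHP2 was purified recombinant and run like the in-house GST-SHP2 assay. It was preincubated with compound 30 min at room temperature in Tris-HCl pH 7.4 buffer with NaCl, DTT and EDTA. Phospho-EGFR peptide was then added to 0.2 mM and incubated 30 min at 30°C, with Malachite Green read-out at OD620. Triplicates from one of three repeat experiments.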

[8] = target: T5, Tyrosine-protein phosphatase non-receptor type 1 (Homo sapiens, UniProt P18031); test: Inhibition of GST-tagged PTP1B (unknown origin) using phospho-EGFR Asp-Ala-Asp-Glu-Tyr[PO3H2]-Leu-Ile-Pro-Gln-Gln-Gly as substrate preincubated for 30 mins before substrate addition measured after 30 mins by phosphatase activity assay; summary of the method: as §1
T5 sequence (P18031 whole entry): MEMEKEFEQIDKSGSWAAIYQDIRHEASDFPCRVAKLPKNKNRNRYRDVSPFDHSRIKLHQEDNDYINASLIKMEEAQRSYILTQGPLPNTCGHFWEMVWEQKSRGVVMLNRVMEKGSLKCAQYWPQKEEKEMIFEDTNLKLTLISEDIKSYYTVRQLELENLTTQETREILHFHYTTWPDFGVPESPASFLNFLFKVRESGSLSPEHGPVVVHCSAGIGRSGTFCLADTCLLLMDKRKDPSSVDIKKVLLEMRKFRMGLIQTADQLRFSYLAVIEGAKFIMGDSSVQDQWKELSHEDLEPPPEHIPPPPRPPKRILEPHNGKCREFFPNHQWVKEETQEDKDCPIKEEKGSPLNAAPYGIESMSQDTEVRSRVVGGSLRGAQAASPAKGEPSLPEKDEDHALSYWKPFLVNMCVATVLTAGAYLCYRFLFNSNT

[9] = target: Receptor-type tyrosine-protein phosphatase F (Homo sapiens, UniProt P10586); test: Inhibition of GST-tagged LAR (unknown origin) using phospho-EGFR Asp-Ala-Asp-Glu-Tyr[PO3H2]-Leu-Ile-Pro-Gln-Gln-Gly as substrate preincubated for 30 mins before substrate addition measured after 30 mins by phosphatase activity assay; summary of the method: as §2
Sequence of Receptor-type tyrosine-protein phosphatase F (P10586 whole entry, the tested form may be a part): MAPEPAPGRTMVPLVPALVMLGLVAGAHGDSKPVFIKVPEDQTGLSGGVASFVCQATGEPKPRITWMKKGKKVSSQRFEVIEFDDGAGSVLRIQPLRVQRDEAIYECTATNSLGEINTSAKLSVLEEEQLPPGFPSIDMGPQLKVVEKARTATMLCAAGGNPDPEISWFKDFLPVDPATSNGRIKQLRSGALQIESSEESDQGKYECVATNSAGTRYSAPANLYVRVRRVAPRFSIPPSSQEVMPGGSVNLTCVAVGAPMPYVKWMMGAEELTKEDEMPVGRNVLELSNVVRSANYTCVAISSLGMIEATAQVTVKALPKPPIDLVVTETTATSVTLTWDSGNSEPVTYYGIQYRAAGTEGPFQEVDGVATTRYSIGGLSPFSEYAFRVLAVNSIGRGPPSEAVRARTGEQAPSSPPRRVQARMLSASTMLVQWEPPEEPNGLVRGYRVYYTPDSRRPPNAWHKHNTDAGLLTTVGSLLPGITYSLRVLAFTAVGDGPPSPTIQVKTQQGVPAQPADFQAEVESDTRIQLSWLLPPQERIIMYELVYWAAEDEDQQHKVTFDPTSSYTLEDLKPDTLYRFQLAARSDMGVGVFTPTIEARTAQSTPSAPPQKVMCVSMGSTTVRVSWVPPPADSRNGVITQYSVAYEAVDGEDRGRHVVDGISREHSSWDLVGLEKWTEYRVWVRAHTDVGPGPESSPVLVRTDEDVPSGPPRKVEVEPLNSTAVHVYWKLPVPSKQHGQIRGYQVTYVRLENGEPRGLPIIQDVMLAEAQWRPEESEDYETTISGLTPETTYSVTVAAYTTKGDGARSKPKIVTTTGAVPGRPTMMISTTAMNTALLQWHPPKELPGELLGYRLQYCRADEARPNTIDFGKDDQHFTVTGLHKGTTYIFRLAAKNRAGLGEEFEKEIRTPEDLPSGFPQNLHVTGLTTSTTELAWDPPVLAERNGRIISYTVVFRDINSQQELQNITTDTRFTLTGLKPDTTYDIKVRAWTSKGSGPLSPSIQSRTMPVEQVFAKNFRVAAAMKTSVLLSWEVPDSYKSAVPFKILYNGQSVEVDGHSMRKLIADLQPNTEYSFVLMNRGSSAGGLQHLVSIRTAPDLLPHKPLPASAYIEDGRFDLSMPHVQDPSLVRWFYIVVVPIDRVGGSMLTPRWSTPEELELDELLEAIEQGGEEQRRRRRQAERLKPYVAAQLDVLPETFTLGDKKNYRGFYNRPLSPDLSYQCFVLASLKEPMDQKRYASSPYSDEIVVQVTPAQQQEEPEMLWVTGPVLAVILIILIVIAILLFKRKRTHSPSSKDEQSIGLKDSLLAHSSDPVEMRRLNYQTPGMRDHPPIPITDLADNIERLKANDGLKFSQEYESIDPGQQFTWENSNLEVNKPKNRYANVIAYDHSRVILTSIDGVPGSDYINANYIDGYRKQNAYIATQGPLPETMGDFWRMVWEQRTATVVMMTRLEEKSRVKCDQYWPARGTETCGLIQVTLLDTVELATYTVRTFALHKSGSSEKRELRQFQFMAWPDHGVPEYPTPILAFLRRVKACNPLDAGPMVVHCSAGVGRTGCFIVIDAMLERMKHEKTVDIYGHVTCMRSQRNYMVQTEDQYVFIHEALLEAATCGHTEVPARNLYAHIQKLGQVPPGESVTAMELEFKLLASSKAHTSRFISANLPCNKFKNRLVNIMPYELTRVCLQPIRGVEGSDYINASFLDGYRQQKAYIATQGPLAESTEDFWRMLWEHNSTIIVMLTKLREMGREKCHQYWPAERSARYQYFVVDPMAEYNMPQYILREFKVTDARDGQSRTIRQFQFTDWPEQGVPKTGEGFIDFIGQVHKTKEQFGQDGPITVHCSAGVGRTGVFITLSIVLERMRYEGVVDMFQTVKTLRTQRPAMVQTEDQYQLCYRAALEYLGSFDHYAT

[10] = target: T4, Tyrosine-protein phosphatase non-receptor type 11; test: Inhibition of GST-tagged SHP2 PTP domain (unknown origin) using phospho-EGFR Asp-Ala-Asp-Glu-Tyr[PO3H2]-Leu-Ile-Pro-Gln-Gln-Gly as substrate preincubated for 30 mins before substrate addition measured after 30 mins by phosphatase activity assay
Summary of the method: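 GST-SHP2 PTP domain fusion, purified in-house, 0.5 µg per reaction. Buffer 25 mM Tris-HCl pH 7.4, 50 mM NaCl, 5 mM DTT, 2.5 mM EDTA. Inhibitor pre-incubation at room temperature; substrate 0.2 mM final; reaction at 30°C. Free phosphate by Malachite Green, OD620 read after 10 min. IC50 from 6 (or 5) concentrations, three independent experiments.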

C[C@H]1COC2=C1C(=O)C(=O)c1c2ccc2c1CCCC2(C)C [CRYPTOTANSHINONE]
IC50 [1]: 59.4 µM | IC50 [2]: 23.9 µM | IC50 [3]: 17.2 µM | IC50 [4]: 39.5 µM | IC50 [5]: 55.7 µM | IC50 [6]: 41.4 µM | IC50 [7]: 45.2 µM | IC50 [8]: 33.5 µM | IC50 [9]: 36.9 µM | IC50 [10]: 22.5 µM

Cc1cccc2c3c(ccc12)C1=C(C(=O)C3=O)[C@@H](C)CO1 [DIHYDROTANSHINONE I]
IC50 [4]: 3.67 µM | IC50 [10]: 3.94 µM

Cc1coc2c1C(=O)C(=O)c1c-2ccc2c1CCCC2(C)C [TANSHINONE IIA]
IC50 [4]: 2.14 µM | IC50 [10]: 2.59 µM

Cc1coc2c1C(=O)C(=O)c1c-2ccc2c(C)cccc12 [TANSHINONE I]
IC50 [4]: 1.97 µM | IC50 [10]: 2.57 µM
